pIC50: −log10 of the molar value. The source made the active and inactive calls. No cut-off for these calls is given here.
Experiments:
[1] = test system: Mycobacterium tuberculosis; test: Antibacterial activity against Mycobacterium bovis BCG ATCC 35734 after 5 days by broth dilution method; format: functional; details: BCG str. ATCC 35743, 120 h
How it was run: (§1)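 Broth dilution; growth read by turbidity; MIC50 and MIC90 are the concentrations reducing growth by 50% and 90% relative to untreated controls; average of two or more separate determinations.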

[2] = test system: Mycobacterium tuberculosis; test: Antibacterial activity against Mycobacterium tuberculosis H37Rv ATCC 27294 after 7 days by broth dilution method; format: functional; details: H37Rv ATCC 27294, 168 h; how it was run: as §1
Vero C1008 = test: Cytotoxicity against African green monkey Vero E6 cells assessed as reduction in cell viability after 48 hrs by cell titre 96 aqueous one solution-based assay; details: Chlorocebus sabaeus, Vero C1008, 48 h
How it was run: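 Vero cell viability was compared with untreated control cells. IC50 was taken as the concentration giving 50% loss of viability, averaged over two or more separate determinations.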

[3] = Hemolytic activity against human RBC after 1 hr; format: ADME, cell-based, Erythrocyte; details: human red blood cells (erythrocytes)
How it was run: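 Human red blood cells were exposed to compound, and lysis was scaled against Triton X-100 (2% v/v), taken as 100% hemolysis. HC50 was the concentration lysing 50% of cells, averaged over two or more separate determinations.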

[4] = test system: Mycobacterium tuberculosis; test: Bactericidal activity against Mycobacterium bovis BCG ATCC 35734 assessed as reduction in colony forming units after 5 days; format: functional, BCG str. ATCC 35743; details: for MBC: Mycobacterium tuberculosis, BCG ATCC 35734, 120 h, read-out: MBC99.9
[5] = test system: Mycobacterium tuberculosis; test: Bactericidal activity against Mycobacterium bovis BCG ATCC 35734 assessed as reduction in membrane potential by measuring red to green fluorescent ratio at 24 uM measured at 20 mins to 3 hrs by DiOC2-dye based fluorescence assay; format: functional, organism-based; details: BCG str. ATCC 35743
[6] = test system: Mycobacterium tuberculosis; test: Bactericidal activity against Mycobacterium bovis BCG ATCC 35734 assessed as suppression of reductive capacity by measuring decrease in formazan formation after 0.5 to 1 hr by MTT reduction assay; format: functional, organism-based; details: BCG str. ATCC 35743
How it was run: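 BCG cultures exposed to 0.2–100 μM for 30 min and 1 h, then MTT added; formazan production read at 595 nm against drug-free basal absorbance; CCCP 100 μM reference; representative of two independent experiments.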

[7] = test system: Mycobacterium bovis BCG str. ATCC 35743; test: Inhibition of NDH2 in Mycobacterium bovis BCG ATCC 35734 assessed as reduction in oxygen consumption at 80 uM after 1 hr by methylene blue-based assay
How it was run: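 Mid-log M. bovis BCG cultures in 7H9 medium were exposed to compound, then methylene blue was added (0.001%) and the tubes were incubated oxygen-free at 37 °C for […]. Oxygen use was read as methylene blue decolorization. Controls were medium-only tubes and drug-free culture.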

Lipid bilayer [8] = test: Binding affinity to DMPG vesicles assessed as change in enthalpy at 2 mM by differential scanning calorimetric analysis (reference value: -20.63 kJ/mol)
How it was run: (§2)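 Compound-loaded vesicles of negatively charged dimyristoylphosphatidylglycerol, used as a bacterial membrane surrogate, were scanned by differential scanning calorimetry. The gel-to-liquid melting endotherm was read for melting temperature (Tm) and calorimetric enthalpy (ΔH).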

Lipid bilayer [9] = test: Binding affinity to DMPG vesicles assessed as melting transition temperature by differential scanning calorimetric analysis (reference value: 21.09 to 23.28 degC)
Lipid bilayer [10] = test: Binding affinity to DMPG vesicles assessed as increase in melting transition temperature by differential scanning calorimetric analysis; how it was run: as §2
[11] = test system: Mycobacterium tuberculosis; test: Bactericidal activity against Mycobacterium bovis BCG ATCC 35734 assessed as increase in propidium iodide uptake at 6 uM after 1 to 5 days by flow cytometry; format: functional, organism-based; details: BCG str. ATCC 35743
[12] = test system: Mycobacterium tuberculosis; test: Bactericidal activity against Mycobacterium bovis BCG ATCC 35734 assessed as reduction in colony forming units at 6 uM after 1 to 5 days by time kill assay; format: functional, organism-based; details: BCG str. ATCC 35743
[13] = test system: Mycobacterium tuberculosis; test: Bactericidal activity against Mycobacterium bovis BCG ATCC 35734 assessed as reduction in membrane potential by measuring red to green fluorescent ratio at 24 uM measured after 1 to 5 days by DiOC2-dye based fluorescence assay; format: functional, organism-based; details: BCG str. ATCC 35743
How it was run: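 Membrane potential in treated BCG cultures tracked as DiOC2 red/green fluorescence ratio over extended exposure of 1, 3 and 5 days.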

[14] = test system: Mycobacterium tuberculosis; test: Bactericidal activity against Mycobacterium bovis BCG ATCC 35734 assessed as cell elongation at 24 uM after 1 to 5 days by acid-fast staining-based light microscopy; format: functional, organism-based; details: BCG str. ATCC 35743
[15] = test system: Mycobacterium tuberculosis; test: Bactericidal activity against Mycobacterium bovis BCG ATCC 35734 assessed as reduction in oxygen consumption at 15 times MIC90 after 1 hr by methylene blue-based assay; format: functional, organism-based; details: BCG str. ATCC 35743
[16] = test system: Mycobacterium tuberculosis; test: Bactericidal activity against Mycobacterium bovis BCG ATCC 35734 assessed as reduction in oxygen consumption at 5 times MIC90 after 1 hr by methylene blue-based assay; format: functional, organism-based; details: BCG str. ATCC 35743
[17] = test system: Mycobacterium tuberculosis; test: Bactericidal activity Mycobacterium bovis BCG ATCC 35734 assesses as cell death at 15 times MIC90 after 1 hr in presence of methylene blue; format: functional, organism-based; details: BCG str. ATCC 35743
[18] = test system: Mycobacterium tuberculosis; test: Bactericidal activity against Mycobacterium bovis BCG ATCC 35734 assessed as reduction in oxygen consumption at 10 times MIC90 after 1 hr by methylene blue-based assay; format: functional, organism-based; details: BCG str. ATCC 35743
[19] = test system: Mycobacterium tuberculosis; test: Bactericidal activity against Mycobacterium bovis BCG ATCC 35734 assessed as reduction in membrane potential by measuring red to green fluorescent ratio at 0.08 uM measured at 20 mins to 3 hrs by DiOC2-dye based fluorescence assay; format: functional, organism-based; details: BCG str. ATCC 35743

## Fc1cccc2c1ccn2CCCCC[P+](c1ccccc1)(c1ccccc1)c1ccccc1
[1]
  MIC50: 3 µM
  MIC90: 5 µM

## Fc1cccc2ccn(CCC[P+](c3ccccc3)(c3ccccc3)c3ccccc3)c12
[1]
  MIC50: 5 µM
  MIC90: 12 µM

## COc1cccc2c1ccn2CCC[P+](c1ccccc1)(c1ccccc1)c1ccccc1
[1]
  MIC50: 6 µM
  MIC90: 11 µM

## COc1ccc2c(ccn2CCC[P+](c2ccccc2)(c2ccccc2)c2ccccc2)c1
[1]
  MIC50: 10 µM
  MIC90: 23 µM

## COc1cccc2ccn(CCC[P+](c3ccccc3)(c3ccccc3)c3ccccc3)c12.[I-]
[1]
  MIC50: 4 µM
  MIC90: 6 µM
[2]
  MIC50: 6 µM
  MIC90: 20 µM
Vero C1008
  pIC50: 4.47
[3]
  HC50 at 1 h: > 300 µM
[4]
  MBC99: 13 µM
  MBC: 25 µM

## Fc1ccc2ccn(CCC[P+](c3ccccc3)(c3ccccc3)c3ccccc3)c2c1
[1]
  MIC50: 6 µM
  MIC90: 12 µM

## CCCCCn1ccc2cccc(OC)c21
[1]
  MIC50: > 50 µM
  MIC90: > 50 µM
[5]
  Activity: inactive
[6]
  Activity: inactive

## O=[N+]([O-])c1cccc2ccn(CCC[P+](c3ccccc3)(c3ccccc3)c3ccccc3)c12
[1]
  MIC50: 2 µM
  MIC90: 4 µM

## CCCCCCCCCC[P+](c1ccccc1)(c1ccccc1)c1ccccc1
[1]
  MIC50: 3.9 µM
  MIC90: 6 µM

## O=[N+]([O-])c1ccc2ccn(CCCCC[P+](c3ccccc3)(c3ccccc3)c3ccccc3)c2c1
[1]
  MIC50: 3 µM
  MIC90: 4 µM

## Fc1ccc2c(ccn2CCC[P+](c2ccccc2)(c2ccccc2)c2ccccc2)c1
[1]
  MIC50: 8 µM
  MIC90: 17 µM

## Fc1cccc2c1ccn2CCC[P+](c1ccccc1)(c1ccccc1)c1ccccc1
[1]
  MIC50: 6 µM
  MIC90: 12 µM

## CSc1ccc2c(c1)N(CCC1CCCCN1C)c1ccccc1S2 (centres undefined)
[7]
  inhibition: Active

## Fc1cccc2ccn(CCCCC[P+](c3ccccc3)(c3ccccc3)c3ccccc3)c12
[1]
  MIC50: 3 µM
  MIC90: 6 µM

## CCC[P+](c1ccccc1)(c1ccccc1)c1ccccc1
[1]
  MIC50: > 50 µM
  MIC90: > 50 µM
Lipid bilayer [8]
  deltaH: -2.74 kcal/mol
Lipid bilayer [9]
  Tm: 21.1 to 23.2 °C

## O=[N+]([O-])c1cccc2c1ccn2CCCCC[P+](c1ccccc1)(c1ccccc1)c1ccccc1.[I-]
[1]
  MIC50: 2 µM
  MIC90: 3 µM
[2]
  MIC50: 4 µM
  MIC90: 6 µM
Vero C1008
  pIC50: 4.44
[3]
  HC50 at 1 h: 196 µM
Lipid bilayer [10]
  ΔTm: 1 °C
[4]
  MBC99: 3 µM
  MBC: 6 µM
[11]
  Activity: Active
[12]
  Activity: Active
[5]
  Activity: Active
[13]
  Activity: Active
[14]
  Activity: Active
[6]
  Activity: Dose-dependent effect
[15]
  Activity: Active
[16]
  Activity: inactive
[17]
  Activity: Toxic
[18]
  Activity: Active

## O=[N+]([O-])c1ccc2c(ccn2CCCCC[P+](c2ccccc2)(c2ccccc2)c2ccccc2)c1
[1]
  MIC50: 3 µM
  MIC90: 5 µM

## CO[C@H]1/C=C/O[C@@]2(C)Oc3c(C)c(O)c4c(O)c(c(/C=N/N5CCN(C)CC5)c(O)c4c3C2=O)NC(=O)/C(C)=C\C=C\[C@H](C)[C@H](O)[C@@H](C)[C@@H](O)[C@@H](C)[C@H](OC(C)=O)[C@@H]1C
[19]
  Activity: inactive

## O=[N+]([O-])c1ccc2c(ccn2CCC[P+](c2ccccc2)(c2ccccc2)c2ccccc2)c1
[1]
  MIC50: 9 µM
  MIC90: 12 µM

## Fc1ccc2ccn(CCCCC[P+](c3ccccc3)(c3ccccc3)c3ccccc3)c2c1
[1]
  MIC50: 3 µM
  MIC90: 5 µM

## COc1cccc2c1ccn2CCCCC[P+](c1ccccc1)(c1ccccc1)c1ccccc1
[1]
  MIC50: 3 µM
  MIC90: 5 µM

## c1ccc([P+](CCCCCn2ccc3ccccc32)(c2ccccc2)c2ccccc2)cc1
[1]
  MIC50: 4.3 µM
  MIC90: 6.3 µM

## c1ccc(CCCCCC[P+](c2ccccc2)(c2ccccc2)c2ccccc2)cc1
[1]
  MIC50: 5.2 µM
  MIC90: 11.6 µM

## O=[N+]([O-])c1cccc2ccn(CCCCC[P+](c3ccccc3)(c3ccccc3)c3ccccc3)c12
[1]
  MIC50: 1 µM
  MIC90: 2 µM

## COc1ccc2ccn(CCC[P+](c3ccccc3)(c3ccccc3)c3ccccc3)c2c1
[1]
  MIC50: 7 µM
  MIC90: 15 µM

## CCCn1ccc2cc(F)ccc21
[1]
  MIC50: > 50 µM
  MIC90: > 50 µM
Lipid bilayer [8]
  deltaH: -4.77 kcal/mol
Lipid bilayer [9]
  Tm: 20.1 °C

## O=[N+]([O-])c1ccc2ccn(CCC[P+](c3ccccc3)(c3ccccc3)c3ccccc3)c2c1
[1]
  MIC50: 7 µM
  MIC90: 13 µM

## COc1ccc2ccn(CCCCC[P+](c3ccccc3)(c3ccccc3)c3ccccc3)c2c1
[1]
  MIC50: 4 µM
  MIC90: 8 µM

## Fc1ccc2c(ccn2CCCCC[P+](c2ccccc2)(c2ccccc2)c2ccccc2)c1
[1]
  MIC50: 3 µM
  MIC90: 5 µM

## CCCCC[P+](c1ccccc1)(c1ccccc1)c1ccccc1
[1]
  MIC50: 28 µM
  MIC90: > 50 µM
[5]
  Activity: inactive
[6]
  Activity: inactive

## O=[N+]([O-])c1cccc2c1ccn2CCC[P+](c1ccccc1)(c1ccccc1)c1ccccc1.[I-]
[1]
  MIC50: 5 µM
  MIC90: 9 µM
[2]
  MIC50: 22 µM
  MIC90: 45 µM
Vero C1008
  pIC50: < 4.00
[3]
  HC50 at 1 h: 230 µM
[4]
  MBC99: 25 µM
  MBC: 50 µM

## COc1ccc2c(ccn2CCCCC[P+](c2ccccc2)(c2ccccc2)c2ccccc2)c1
[1]
  MIC50: 5 µM
  MIC90: 10 µM

— ChEMBL document CHEMBL4130564, “Indolylalkyltriphenylphosphonium Analogues Are Membrane-Depolarizing Mycobactericidal Agents” (ACS Med Chem Lett, 2017)
